pIC50: −log10 of the molar value.
Columns and labels:
[1] = system: HL-60; experiment: Cytotoxicity against human HL-60 cells assessed as cell viability at 10 uM by CellTiter Glo luminescent assay relative to control; assay type: functional; settings: read-out: Activity
Outline: (§1)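 Single-concentration screen at 10 µM; percentage viability measured by CellTiter-Glo luminescent quantitation of ATP in metabolically active cells.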

[2] = system: HL-60; experiment: Cytotoxicity against human HL-60 cells assessed as reduction in cell viability by CellTiter Glo luminescent assay; assay type: functional, cell-based
Outline: (§2)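 CellTiter-Glo luminescent read-out of cellular ATP, taken as proportional to viable cell number; percentage viability measured and IC50 derived. MRC5 used as normal (non-cancer) line.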

[3] = system: HCT-116; experiment: Cytotoxicity against human HCT-116 cells assessed as cell viability at 10 uM by CellTiter Glo luminescent assay relative to control; assay type: functional; settings: read-out: Activity; outline: as §1
[4] = system: MCF7; experiment: Cytotoxicity against human MCF7 cells assessed as reduction in cell viability by CellTiter Glo luminescent assay; assay type: functional, cell-based; outline: as §2
[5] = system: U-87 MG; experiment: Cytotoxicity against human U-87 MG cells assessed as reduction in cell viability by CellTiter Glo luminescent assay; assay type: functional, cell-based, U-87MG ATCC; outline: as §2
[6] = Selectivity index, ratio of IC50 for human MRC5 cells to IC50 for human U-87 MG cells by CellTiter Glo luminescent assay; assay type: toxicity; settings: MRC5 cells versus U-87 MG cells, read-out: Ratio IC50
Outline: (§3)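 Safety ratio computed as IC50 in MRC5 normal cells divided by IC50 in the cancer line, both from CellTiter-Glo ATP-luminescence viability assays.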

[7] = Selectivity index, ratio of IC50 for human MRC5 cells to IC50 for human PC-3 cells by CellTiter Glo luminescent assay; assay type: toxicity; settings: MRC5 cells versus PC-3 cells, read-out: Ratio IC50; outline: as §3
[8] = system: HCT-116; experiment: Cytotoxicity against human HCT-116 cells assessed as reduction in cell viability by CellTiter Glo luminescent assay; assay type: functional, cell-based; outline: as §2
[9] = Selectivity index, ratio of IC50 for human MRC5 cells to IC50 for human A549 cells by CellTiter Glo luminescent assay; assay type: toxicity; settings: MRC5 cells versus A549 cells, read-out: Ratio IC50; outline: as §3
[10] = Selectivity index, ratio of IC50 for human MRC5 cells to IC50 for human HCT-116 cells by CellTiter Glo luminescent assay; assay type: toxicity; settings: MRC5 cells versus HCT-116 cells, read-out: Ratio IC50; outline: as §3
[11] = system: SK-OV-3; experiment: Cytotoxicity against human SK-OV-3 cells assessed as reduction in cell viability by CellTiter Glo luminescent assay; assay type: functional, cell-based; outline: as §2
[12] = system: PC-3; experiment: Cytotoxicity against human PC-3 cells assessed as reduction in cell viability by CellTiter Glo luminescent assay; assay type: functional, cell-based; outline: as §2
[13] = system: MRC5; experiment: Cytotoxicity against human MRC5 cells assessed as reduction in cell viability by CellTiter Glo luminescent assay; assay type: cell-based; outline: as §2
[14] = system: A549; experiment: Cytotoxicity against human A549 cells assessed as reduction in cell viability by CellTiter Glo luminescent assay; assay type: functional, cell-based; outline: as §2
[15] = Selectivity index, ratio of IC50 for human MRC5 cells to IC50 for human HL60 cells by CellTiter Glo luminescent assay; assay type: toxicity; settings: MRC5 cells versus HL60 cells, read-out: Ratio IC50
[16] = Selectivity index, ratio of IC50 for human MRC5 cells to IC50 for human MCF7 cells by CellTiter Glo luminescent assay; assay type: toxicity; settings: MRC5 cells versus MCF7 cells, read-out: Ratio IC50; outline: as §3
[17] = Selectivity index, ratio of IC50 for human MRC5 cells to IC50 for human SK-OV-3 cells by CellTiter Glo luminescent assay; assay type: toxicity; settings: MRC5 cells versus SK-OV-3 cells, read-out: Ratio IC50; outline: as §3
[18] = Selectivity index, ratio of IC50 for human HL-60 cells to IC50 for human HCT-116 cells by CellTiter Glo luminescent assay; assay type: functional

SMILES: C=C(CC)C(=O)c1ccc(OCC(=O)NC2CCN(S(=O)(=O)c3ccc([N+](=O)[O-])cc3)CC2)c(Cl)c1Cl
- viability at 10 µM [1]: 23%
- pIC50 [2]: 5.61
- viability at 10 µM [3]: 100%

SMILES: C=C(CC)C(=O)c1ccc(OCC(=O)N2CCN(S(=O)(=O)C3CCCCC3)CC2)c(Cl)c1Cl
- viability at 10 µM [1]: 32%
- pIC50 [2]: 5.63
- viability at 10 µM [3]: 100%

SMILES: C=C(CC)C(=O)c1ccc(OCC(=O)NCCNS(C)(=O)=O)c(Cl)c1Cl
- viability at 10 µM [1]: 21%
- pIC50 [2]: 6.03
- viability at 10 µM [3]: 62%

SMILES: C=C(CC)C(=O)c1ccc(OCC(=O)N2CCN(S(C)(=O)=O)CC2)c(Cl)c1Cl
- viability at 10 µM [1]: 24%
- pIC50 [2]: 5.47
- viability at 10 µM [3]: 68%

SMILES: C=C(CC)C(=O)c1ccc(OCC(=O)N2CCN(S(=O)(=O)c3ccc([N+](=O)[O-])cc3)CC2)c(Cl)c1Cl
- viability at 10 µM [1]: 24%
- pIC50 [2]: 5.49
- viability at 10 µM [3]: 100%

SMILES: C=C(CC)C(=O)c1ccc(OCC(=O)NCCNS(=O)(=O)c2ccc([N+](=O)[O-])cc2)c(Cl)c1Cl
- viability at 10 µM [1]: 27%
- pIC50 [2]: 6.24
- viability at 10 µM [3]: 59%

SMILES: C=C(CC)C(=O)c1ccc(OCC(=O)NC2CCN(S(=O)(=O)c3cc(Cl)ccc3OC)CC2)c(Cl)c1Cl
- pIC50 [4]: 7.01
- viability at 10 µM [1]: 16%
- pIC50 [5]: 6.51
- selectivity ratio [6]: 2.93
- selectivity ratio [7]: 11.8
- pIC50 [8]: 6.10
- selectivity ratio [9]: 16.3
- selectivity ratio [10]: 1.13
- pIC50 [11]: 6.82
- pIC50 [2]: 6.15
- pIC50 [12]: 7.12
- pIC50 [13]: 6.05
- pIC50 [14]: 7.26
- selectivity ratio [15]: 1.28
- selectivity ratio [16]: 9.27
- selectivity ratio [17]: 6

SMILES: C=C(CC)C(=O)c1ccc(OCC(=O)NC2CCN(S(=O)(=O)c3ccc(OC)cc3OC)CC2)c(Cl)c1Cl
- viability at 10 µM [1]: 11%
- pIC50 [2]: 6.07
- viability at 10 µM [3]: 90%

SMILES: C=C(CC)C(=O)c1ccc(OCC(=O)NCCNS(=O)(=O)c2cc(Cl)ccc2OC)c(Cl)c1Cl
- viability at 10 µM [1]: 18%
- pIC50 [2]: 5.80
- viability at 10 µM [3]: 78%

SMILES: C=C(CC)C(=O)c1ccc(OCC(=O)NC2CCN(S(C)(=O)=O)CC2)c(Cl)c1Cl
- viability at 10 µM [1]: 26%
- pIC50 [2]: 5.48
- viability at 10 µM [3]: 73%

SMILES: C=C(CC)C(=O)c1ccc(OCC(=O)NC2CCN(S(=O)(=O)c3ccc(C)cc3)CC2)c(Cl)c1Cl
- viability at 10 µM [1]: 25%
- pIC50 [2]: 6.01
- viability at 10 µM [3]: 100%

SMILES: C=C(CC)C(=O)c1ccc(OCC(=O)NCCNS(=O)(=O)c2ccc(C)cc2)c(Cl)c1Cl
- viability at 10 µM [1]: 17%
- pIC50 [2]: 5.63
- viability at 10 µM [3]: 100%

SMILES: C=C(CC)C(=O)c1ccc(OCC(=O)NCCNS(=O)(=O)C2CCCCC2)c(Cl)c1Cl
- viability at 10 µM [1]: 28%
- pIC50 [2]: 5.87
- viability at 10 µM [3]: 91%

SMILES: C=C(CC)C(=O)c1ccc(OCC(=O)NC2CCN(S(=O)(=O)c3ccc(OC)cc3)CC2)c(Cl)c1Cl
- pIC50 [4]: 6.89
- viability at 10 µM [1]: 25%
- pIC50 [5]: 6.62
- selectivity ratio [6]: 18.1
- selectivity ratio [7]: 38.6
- pIC50 [8]: 5.94
- selectivity ratio [9]: 63.8
- selectivity ratio [10]: 3.75
- pIC50 [11]: 6.51
- pIC50 [2]: 6.20
- pIC50 [12]: 6.95
- pIC50 [13]: 5.36
- pIC50 [14]: 7.17
- selectivity ratio [15]: 6.85
- selectivity ratio [16]: 33.8
- selectivity ratio [17]: 14
- viability at 10 µM [3]: 45%

SMILES: C=C(CC)C(=O)c1ccc(OCC(=O)NC2CCN(S(=O)(=O)C3CCCCC3)CC2)c(Cl)c1Cl
- viability at 10 µM [1]: 41%
- pIC50 [2]: 5.53
- viability at 10 µM [3]: 61%

SMILES: C=C(CC)C(=O)c1ccc(OCC(=O)N2CCN(S(=O)(=O)c3cc(Cl)ccc3OC)CC2)c(Cl)c1Cl
- viability at 10 µM [1]: 24%
- pIC50 [2]: 5.85
- viability at 10 µM [3]: 75%

SMILES: C=C(CC)C(=O)c1ccc(OCC(=O)NC2CCN(S(=O)(=O)c3cccc4cccnc34)CC2)c(Cl)c1Cl
- viability at 10 µM [1]: 34%
- pIC50 [2]: 6.01
- viability at 10 µM [3]: 84%

SMILES: C=C(CC)C(=O)c1ccc(OCC(=O)N2CCN(S(=O)(=O)c3ccc(OC)cc3)CC2)c(Cl)c1Cl
- Ratio IC50 [18]: 12
- pIC50 [4]: 7.25
- viability at 10 µM [1]: 17%
- pIC50 [5]: 6.68
- selectivity ratio [6]: 0.48
- selectivity ratio [7]: 4.03
- pIC50 [8]: 7.30
- selectivity ratio [9]: 1.54
- selectivity ratio [10]: 2
- pIC50 [11]: 6.66
- pIC50 [2]: 6.23
- pIC50 [12]: 7.62
- pIC50 [13]: 7.00
- pIC50 [14]: 7.19
- selectivity ratio [15]: 0.16
- selectivity ratio [16]: 1.78
- selectivity ratio [17]: 0.45
- viability at 10 µM [3]: 21%

SMILES: C=C(CC)C(=O)c1ccc(OCC(=O)NCCNS(=O)(=O)c2ccc(OC)cc2)c(Cl)c1Cl
- viability at 10 µM [1]: 24%
- pIC50 [2]: 6.07
- viability at 10 µM [3]: 97%

SMILES: C=C(CC)C(=O)c1ccc(OCC(=O)NCCNS(=O)(=O)c2ccc(OC)c(OC)c2)c(Cl)c1Cl
- viability at 10 µM [1]: 19%
- pIC50 [2]: 5.47
- viability at 10 µM [3]: 97%

SMILES: C=C(CC)C(=O)c1ccc(OCC(=O)NCCNS(=O)(=O)c2ccc(OC)cc2OC)c(Cl)c1Cl
- viability at 10 µM [1]: 35%
- pIC50 [2]: 5.55
- viability at 10 µM [3]: 77%

SMILES: C=C(CC)C(=O)c1ccc(OCC(=O)N2CCN(S(=O)(=O)c3ccc(C)cc3)CC2)c(Cl)c1Cl
- viability at 10 µM [1]: 64%
- viability at 10 µM [3]: 100%

SMILES: C=C(CC)C(=O)c1ccc(OCC(=O)NC2CCN(S(=O)(=O)c3ccc(OC)c(OC)c3)CC2)c(Cl)c1Cl
- viability at 10 µM [1]: 25%
- pIC50 [2]: 5.88
- viability at 10 µM [3]: 99%

SMILES: C=C(CC)C(=O)c1ccc(OCC(=O)NCCNS(=O)(=O)c2cccc3cccnc23)c(Cl)c1Cl
- viability at 10 µM [1]: 20%
- pIC50 [2]: 5.88
- viability at 10 µM [3]: 100%

SMILES: C=C(CC)C(=O)c1ccc(OCC(=O)N2CCN(S(=O)(=O)c3ccc(OC)cc3OC)CC2)c(Cl)c1Cl
- viability at 10 µM [1]: 15%
- pIC50 [2]: 5.50
- viability at 10 µM [3]: 40%

SMILES: C=C(CC)C(=O)c1ccc(OCC(=O)N2CCN(S(=O)(=O)c3ccc(OC)c(OC)c3)CC2)c(Cl)c1Cl
- viability at 10 µM [1]: 100%
- viability at 10 µM [3]: 89%

SMILES: C=C(CC)C(=O)c1ccc(OCC(=O)N2CCN(S(=O)(=O)c3cccc4cccnc34)CC2)c(Cl)c1Cl
- viability at 10 µM [1]: 28%
- pIC50 [2]: 5.53
- viability at 10 µM [3]: 100%

SMILES: COc1cccc2c1C(=O)c1c(O)c3c(c(O)c1C2=O)C[C@@](O)(C(=O)CO)C[C@@H]3O[C@H]1C[C@H](N)[C@H](O)[C@H](C)O1 [DOXORUBICIN]
- pIC50 [4]: 6.92
- pIC50 [5]: 7.05
- pIC50 [8]: 7.05
- pIC50 [2]: 8.00
- pIC50 [12]: 8.70
- pIC50 [13]: 7.41
- pIC50 [14]: 7.25
